From ChEMBL document CHEMBL4414568, “Development of Novel Irreversible Pyruvate Kinase M2 Inhibitors” (J Med Chem, 2019)
Active and inactive are the calls of the source. The calls are words filed in the database; no cut-off is given here.

How the values were obtained:
PC-9 [1] = test: Antiproliferative activity against human PC9 cells harboring EGFR mutant assessed as reduction in cell viability incubated for 24 hrs by MTT assay; format: functional, cell-based; settings: PC-9, 24 h
Summary of the method: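 Cells seeded at 3,500 per well in 10% FBS and left overnight, then exposed to test agent or vehicle in 5% FBS for 24 h. MTT added for 1 h, then medium swapped for DMSO and absorbance read at 560 nm. Viability given as percent of vehicle-treated control. Run in triplicate.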

Pyruvate kinase PKM [2] = biological target: T1, Pyruvate kinase PKM (Homo sapiens, UniProt P14618); test: Inhibition of PKM2 in human PC9 cells assessed as reduction in beta-catenin expression incubated for 24 hrs by Western blot analysis; format: cell-based
T1 sequence (P14618 2-531 limits assumed): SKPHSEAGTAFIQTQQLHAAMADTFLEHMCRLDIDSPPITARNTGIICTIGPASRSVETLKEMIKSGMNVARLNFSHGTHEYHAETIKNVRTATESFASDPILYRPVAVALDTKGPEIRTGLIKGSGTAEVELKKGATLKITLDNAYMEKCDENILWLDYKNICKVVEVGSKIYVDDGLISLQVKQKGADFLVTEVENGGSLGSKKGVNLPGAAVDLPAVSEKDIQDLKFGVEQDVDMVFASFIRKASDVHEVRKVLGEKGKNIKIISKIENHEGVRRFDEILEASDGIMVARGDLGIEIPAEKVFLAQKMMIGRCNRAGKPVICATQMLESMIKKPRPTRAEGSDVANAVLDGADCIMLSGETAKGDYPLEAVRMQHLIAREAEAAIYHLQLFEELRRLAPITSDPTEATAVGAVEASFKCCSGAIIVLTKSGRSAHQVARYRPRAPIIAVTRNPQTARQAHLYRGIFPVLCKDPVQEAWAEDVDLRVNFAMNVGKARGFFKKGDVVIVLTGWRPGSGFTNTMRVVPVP
Summary of the method: (§1)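 PC-9 cells seeded at 5 × 10^5 cells/mL; after 24 h given 0–1 µM compound or DMSO for 24 h. Lysates run on 10% SDS-PAGE, transferred to nitrocellulose, probed for PKM2, EGFR, p-STAT3, STAT3, p-β-catenin, β-catenin and β-actin with HRP secondaries, ECL detection.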

Pyruvate kinase PKM [3] = biological target: T1, Pyruvate kinase PKM; test: Inhibition of PKM2 in human PC9 cells assessed as reduction in STAT3 phosphorylation incubated for 24 hrs by Western blot analysis; format: cell-based; summary of the method: as §1
PC-9 [4] = test: Induction of ROS production in human PC9 cells at 0.25 and 0.5 uM incubated for 6 hrs by H2DCFDA dye-based fluorescence assay; format: functional, cell-based
Summary of the method: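 PC-9 cells at 2 × 10^4 per well, after 24 h treated with compound or DMSO for 6 h. Cells washed, given 1X ROS label in assay buffer for 45 min at 37 °C in the dark, fluorescence read at Ex/Em 495/529 nm as an end point. n = 3.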

PC-9 [5] = test: Antitumor activity against human PC9 cells xenografted in athymic nude mouse assessed as reduction in tumor growth at 10 mg/kg, ip administered once daily for 25 days measured post-last dose by caliper method; format: functional, organism-based
Summary of the method: (§2)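 Female nude mice, 6 weeks old, given s.c. 1 × 10^6 PC-9 cells in Matrigel (1:1). From day 7, once-daily i.p. vehicle or 10 mg/kg compound in sterile water with 0.5% methylcellulose and 0.1% Tween-80, n = 8 per group, for 25 days. Tumor volume and body weight followed, tumors weighed at end.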

PC-9 [6] = test: Antitumor activity against human PC9 cells xenografted in athymic nude mouse assessed as reduction in tumor weight at 10 mg/kg, ip administered once daily for 25 days measured post-last dose; format: functional, organism-based; summary of the method: as §2
Mus musculus = test: In vivo inhibition of PKM2 in human PC9 cells xenografted in athymic nude mouse assessed as reduction in EGFR expression at 10 mg/kg, ip administered once daily for 25 days measured post-last dose by Western blot analysis; format: functional, organism-based
Summary of the method: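 Tumors from PC-9 xenograft nude mice given 10 mg/kg i.p. daily or vehicle for 25 days (n = 8 per group) were lysed for Western blots of PKM2, EGFR, Stat3 and β-catenin. Bands quantified by ImageJ and normalized to GAPDH.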

Pyruvate kinase PKM [7] = biological target: T1, Pyruvate kinase PKM; test: Inhibition of N-(4-(3-(3-(Methylamino)-3-oxopropyl)-5-(4'-(prop-2-yn-1-yloxy)-[1,1'-biphenyl]-4-yl)-1H-pyrazol-1-yl)phenyl)propiolamide binding to PKM2 in human PC9 cells at 1 uM preincubated for 1 hr followed by probe addition and measured after 1 hr using antibody by Western blot analysis; format: cell-based
Summary of the method: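 PC-9 cells pretreated with 1 µM compound or DMSO for 1 h, then alkyne probe added at 0.5, 1 or 2 µM for 1 h at 37 °C. Lysates put through Cu-catalysed click with biotin-azide, streptavidin beads 16 h at 4 °C, washes with 0.5% SDS/PBS, 10% SDS-PAGE and PKM2 Western blot.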

C#CC(=O)Nc1ccc(-n2nc(CCC(=O)NC)cc2-c2ccc(-c3ccc(C(F)(F)F)cc3)cc2)cc1
IC50 (PC-9 [1]): 0.5 µM
inhibition (Pyruvate kinase PKM [2]): Dose-dependent effect
inhibition (Pyruvate kinase PKM [3]): Dose-dependent effect
Activity (PC-9 [4]): inactive
Activity (PC-9 [5]): Active
Activity (PC-9 [6]): Active
inhibition (Mus musculus): Active
inhibition (Pyruvate kinase PKM [7]): Active
